In series [1] the test system is PANC-1. As to the kind of experiment: Cytotoxicity against human PANC-1 cells assessed as LDH release at 10 uM measured after 24 hrs by LDH assay. In kind it is functional, cell-based. The essentials: (§1)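 1 × 10^5 BxPC-3 (RPMI-1640) or Panc-1 (DMEM high glucose) cells were allowed to adhere for 24 h, then given 10 μM compound. Membrane integrity was measured by LDH release (CytoTox-ONE) every 24 h for up to 3 days, with background OD subtracted.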

In series [2] the test system is BXPC-3. The series can be described thus: Antiinvasive activity in S100P expressing human BXPC-3 cells assessed as inhibition of cell invasion at 10 uM incubated for 48 hrs by transwell invasion assay. In kind it is functional, cell-based. Summed up:
(§2)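 Matrigel-coated Transwell (PET membrane, 8 μm pores). BxPC-3 (RPMI-1640) or Panc-1 (DMEM) cells were seeded at 2 × 10^5 cells/mL in serum-free medium in the upper chamber, with 10% FBS below as chemoattractant. Cells were given 10 μM compound (0.1% DMSO final) for 48 h at 37 °C, 5% CO2. Invaded cells were Diff-Quik stained and counted in five ×100 fields. Three independent experiments.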

The test system of series [3] is PANC-1. The series can be described thus: Cytotoxicity against human PANC-1 cells assessed as reduction in cell viability at 10 uM measured after 24 hrs by MTS assay. In kind it is functional, cell-based. Summed up:
(§3)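 1 × 10^5 BxPC-3 (RPMI-1640) or Panc-1 (DMEM high glucose) cells, in medium with 10% FBS, were allowed to adhere for 24 h, then given 10 μM compound. MTS absorbance was read at 492 nm every 24 h. Background was subtracted and values normalized to untreated cells. n = 3 separate experiments.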
Background: Formazan colour is commonly taken as a measure of viable cells.

Series [4] concerns BXPC-3. As to the kind of experiment: Cytotoxicity against S100P expressing human BXPC-3 cells assessed as LDH release at 10 uM measured after 24 hrs by LDH assay. In kind it is functional, cell-based. The essentials:
as §1
For orientation: Release of lactate dehydrogenase indicates damage to the cell membrane.

For series [5], the system named is BXPC-3. As to the kind of experiment: Cytotoxicity against S100P expressing human BXPC-3 cells assessed as reduction in cell viability at 10 uM measured after 24 hrs by MTS assay. In kind it is functional, cell-based. The essentials:
as §3

Series [6] concerns PANC-1. The series can be described thus: Antiinvasive activity in human PANC-1 cells assessed as inhibition of cell invasion at 10 uM incubated for 48 hrs by transwell invasion assay. In kind it is functional, cell-based. The essentials:
as §2

For series [7], the species on record is Homo sapiens. As to the kind of experiment: Inhibition of human recombinant S100P/RAGE interaction incubated for 1 hr and measured by ELISA based binding assay. Summed up: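 His-tagged human S100P, expressed in E. coli BL21 and Ni-NTA purified, was coated at 2 μM in PBS pH 7.4 with 1 mM CaCl2, 10 μM ZnCl2 and 0.5 mM MgCl2 overnight at 37 °C, then blocked with 1% BSA for 2 h. Wells got increasing compound concentrations in triplicate, then human RAGE-Fc for 1 h at 37 °C, anti-human HRP for 1 h, and TMB for 20 min. Read at 450 nm, normalized to S100P+RAGE-Fc; IC50 estimated.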

Series [8] can be described thus: Aqueous solubility of the compound in 1% DMSO. In kind it is physicochemical. To be noted: buffer.
Series [9] is described as follows: Aqueous solubility of the compound in 0.1% DMSO. In kind it is physicochemical. To be noted: buffer.
Series [10] relates to PANC-1. The series can be described thus: Antiinvasive activity in human PANC-1 cells assessed as inhibition of cell invasion at 100 to 200 uM incubated for 48 hrs by transwell invasion assay. As to conditions: dose 100-200 µM.
Series [11] concerns BXPC-3. The series can be described thus: Antiinvasive activity in S100P expressing human BXPC-3 cells assessed as inhibition of cell invasion at 100 to 200 uM incubated for 48 hrs by transwell invasion assay. As to conditions: dose 100-200 µM.

The structures appear in SMILES notation. Calls of active or inactive are those of the source. No cut-off for these calls is given here.

In the case of `COc1ccc(/C=C2/C(=O)NC(=O)N(c3ccc(Cl)c(Cl)c3)C2=O)cc1C(=O)O`, the result in series [1], in series [3], in [4], in series [5] and in [6] was inactive. In [2], the result was Active.
For `O=C1C2C3c4ccccc4C(c4ccccc43)C2C(=O)N1c1ccccc1` (centres undefined), the result in series [1], in series [3], in [4], in series [5] and in series [6] was inactive. Further, the INH in series [7] worked out at 10 nM. For the same compound, the solubility result in [8] and in series [9] was “Soluble” throughout. The result in series [2] was Active.
Turning to `N#CCCn1cc(C(=O)Nc2ccc(C(=O)O)cc2)c(-c2ccccc2)n1`, the result in series [1], in [3], in [4], in [5] and in series [6] was inactive. Besides, the result in series [2] was Active.
As to `O=C(O)c1cc(=O)c2c(OCC(O)COc3cccc4oc(C(=O)O)cc(=O)c34)cccc2o1`, the result in series [1], in series [2], in series [3], in series [4], in series [5] and in series [6] was inactive. Moreover, the outcome in [10] and in [11] was Active.
Turning to `O=C(Cc1cc(O)n[nH]1)N/N=C/c1c(Cl)cccc1Cl`, the outcome in series [1], in [3], in series [4], in [5] and in series [6] was inactive. Moreover, the result in [2] was Active.
For `O=C1C2C3c4ccccc4C(c4ccccc43)C2C(=O)N1c1ccc(F)cc1` (centres undefined), the outcome in series [1], in [3], in [4], in series [5] and in [6] was inactive. Further, in series [7], the INH is 10 nM. For the same compound, the solubility entry in series [8] and in [9] was “Soluble” each time. Besides, in series [2], the outcome was Active.
For `O=C1C2C3c4ccccc4C(c4ccccc43)C2C(=O)N1c1cccc(F)c1` (centres undefined), the result in [1], in series [3], in series [4], in series [5] and in series [6] was inactive. Also, in series [7], the INH is 10 nM. In addition, the solubility entry in [8] and in series [9] was “Soluble” in each case. Moreover, in series [2], the outcome was Active.
On to `O=C1C2C3c4ccccc4C([N+](=O)[O-])(c4ccccc43)C2C(=O)N1c1cccc(F)c1` (centres undefined), for which the outcome in series [1], in series [3], in series [4], in series [5] and in series [6] was inactive. Besides, the INH in [7] was 100 nM. Further, the solubility entry in [8] and in series [9] was “Soluble” each time. The result in series [2] was Active.
As to `Cc1ccc(-c2ccc(=O)n(CC(=O)Nc3ccc(-n4cnnn4)cc3)n2)cc1`, the outcome in series [1], in series [3], in series [4], in [5] and in [6] was inactive. Also, the outcome in [2] was Active.
As for `O=C(O)c1ccc(N2C(=O)C3C4c5ccccc5C([N+](=O)[O-])(c5ccccc54)C3C2=O)cc1` (centres undefined), the outcome in series [1], in series [3], in series [4], in series [5] and in series [6] was inactive. For the same compound, the INH in series [7] is < 10 nM. In addition, the solubility result in [8] and in series [9] was “Soluble” in each case. Also, the outcome in [2] was Active.
As for `O=C(O)c1cccc(N2C(=O)C3C4c5ccccc5C([N+](=O)[O-])(c5ccccc54)C3C2=O)c1` (centres undefined), the result in series [1], in series [3], in series [4], in series [5] and in series [6] was inactive. The INH in [7] is 10 nM. In addition, in series [2], the result was Active.

Source of the values: ChEMBL document CHEMBL4765393, “Discovery of novel small molecule inhibitors of S100P with in vitro anti-metastatic effects on pancreatic cancer cells” (Eur J Med Chem, 2020).
